Compound activity: PubChem, several laboratories
An excerpt weighted towards active compounds, which were near 4.2% of everything screened.
Cl transport mod = modulates chloride dependent transport by human KCC2; AID 1456; Q9H2X9; B-score of Tl+ flux slope (higher = more flux/activation; lower = inhibition) at 10 µM; KCC2 cells, thallium flux FluoZin-2 fluorescence; hit rate 2.2% among 190,000;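 active = thallium flux slope and its plate-corrected score both differing from the plate sample mean at a set confidence after two filtering rounds, in either direction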;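 also: slope of fluorescence scaled to starting intensity during 10 to 20 s after thallium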
KCNQ1 block = blocks the human KCNQ1 potassium channel. B-score at 10 µM. CHO-K1 KCNQ1, FluxOR thallium flux fluorescence; hits give high values. hit rate 1.3% among 310,000. AID 2642;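 active = compounds whose thallium flux B-score, printed positive for inhibition, exceeds three library SD while starting fluorescence stays within three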;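 also: channel opened by potassium depolarization with thallium stimulus after 20 min compound exposure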
hERG rescue = shields human hERG channel from block by proarrhythmic agents; Q12809; CHO-hERG, FluxOR thallium flux, dofetilide IC70 present; activation (rescue from dofetilide block), less the hit threshold, % at 10 µM; hit rate 0.51% among 310,000; AID 1511;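 active = activation above the mean of controls blocked by dofetilide plus 5 SD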;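 also: thallium influx through hERG after potassium depolarization seen as dye fluorescence rise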
Mot1-301 SUMO = inhibitors of SUMOylation pathway: yeast Mot1-301 growth rescue | S. cerevisiae Mot1-301 growth rescue, ATP luminescence, 38.5C; percent above DMSO median, 100 means doubled | growth rescue, % at 18.8 µM | hit rate 1% among 320,000;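 active = every valid replicate shows activation above 250% relative to neutral control wells; inactive = the rest, any valid replicate at or below 250%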
KCNQ1 act = human KCNQ1 channel potentiation or activation. P51787. CHO-K1 KCNQ1, thallium flux FluxOR fluorescence; hits give high values. B-score at 10 µM. hit rate 0.35% among 310,000. AID 2648;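 active = fluorescence ratio B-score, a plate-corrected score, at least three library SD, with initial intensity B-score within 5 SD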
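Schedule – 37 °C overnight plating, 90-min dark dye load, 20-min compound pretreatment · System – stable KCNQ1 CHO-K1 line · Probe or stimulus – thallium- and potassium-containing depolarizing buffer · Measured by – kinetic FluxOR fluorescence, 10 s baseline plus 110 s post-stimulus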
AI-2 QS modul = modulators of Vibrio harveyi AI-2 quorum sensing system; Vibrio harveyi JMH597 AI-2 luminescence/OD600 ratio, 9 h; hits give low values; strain lacks LuxN and CqsS sensors; 0 = neutral-control median; activity change, % at 7.5 µM; hit rate 0.4% among 300,000; AID 2094; in the data active = activity change below about -75%, passing the limit was not always enough;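 also: luminescence divided by OD600 gain over 9 h not by final OD600 alone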
Mot1 SUMO dose = yeast SUMO pathway inhibition in dose response. S. cerevisiae Mot1-301 galactose growth, ATP luminescence, 24 h; -100 = growth of slx-deleted rescue strain. AID 493004. 2,300 tested, under 10 active. shares compounds with Mot1-301 SUMO. growth activity, percent, % at 42 µM;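 active = Signal drops as the depositor expects, and the fitted half-maximal dose is no more than ten times the top valid tested dose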;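 also: more negative values mean stronger growth rescue toward the control strain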
A number is an active result.

What do the screens show for `CN(CC(=O)NCCCn1ccnc1)S(=O)(=O)c1ccc(Cl)cc1`?
Mot1-301 SUMO: inactive

What do the screens show for `COC(=O)[C@@]12CCCCN1[C@H](c1ccc(-c3ccc(C(C)=O)cc3)cc1)[C@@H]1C(=O)N(C)C(=O)[C@@H]12`?
KCNQ1 block: inactive; hERG rescue: inactive; Mot1-301 SUMO: 737; KCNQ1 act: inactive; AI-2 QS modul: inactive; Mot1 SUMO dose: inactive

What do the screens show for `Cc1cc(F)ccc1S(=O)(=O)Nc1ccccc1C(=O)Nc1ccc2[nH]c(=O)[nH]c2c1`?
Cl transport mod: inactive; KCNQ1 block: inactive; hERG rescue: inactive; Mot1-301 SUMO: 370; KCNQ1 act: inactive; AI-2 QS modul: inactive; Mot1 SUMO dose: inactive

Results for Cc1noc(C)c1C(=O)NCc1ccccc1F ?
Cl transport mod: inactive; KCNQ1 block: inactive; hERG rescue: inactive; Mot1-301 SUMO: inactive; KCNQ1 act: inactive; AI-2 QS modul: inactive

What do the screens show for `O=C(Nc1ccccc1F)c1ccc2ncsc2c1`?
KCNQ1 block: inactive; hERG rescue: inactive; Mot1-301 SUMO: inactive; KCNQ1 act: inactive; AI-2 QS modul: inactive

How did Cc1cccc(NC(=O)CCNC(=O)c2ccco2)c1C do in these assays?
Cl transport mod: inactive; KCNQ1 block: inactive; hERG rescue: inactive; Mot1-301 SUMO: inactive; KCNQ1 act: inactive; AI-2 QS modul: inactive

What do the screens show for `Cc1ccc2nc(NC(=O)CNS(=O)(=O)c3ccc(Br)s3)sc2c1`?
Cl transport mod: inactive; KCNQ1 block: inactive; hERG rescue: inactive; Mot1-301 SUMO: 520; KCNQ1 act: inactive; AI-2 QS modul: inactive; Mot1 SUMO dose: inactive

Results for Cc1ccsc1C(=O)NCCc1ccc(S(N)(=O)=O)cc1 ?
KCNQ1 block: inactive; hERG rescue: inactive; Mot1-301 SUMO: 765; KCNQ1 act: inactive; AI-2 QS modul: inactive; Mot1 SUMO dose: inactive

What do the screens show for `Cc1nn(C)c(C)c1S(=O)(=O)N(CC(=O)N1CCc2ccccc21)c1ccc(C(C)C)cc1`?
KCNQ1 block: inactive; hERG rescue: inactive; Mot1-301 SUMO: inactive; KCNQ1 act: inactive; AI-2 QS modul: inactive

How did CS(=O)(=O)c1ccc(C(=O)Nc2ccc(N3CCOCC3)cc2)c(Cl)c1 do in these assays?
Cl transport mod: inactive; KCNQ1 block: inactive; hERG rescue: inactive; Mot1-301 SUMO: inactive; KCNQ1 act: inactive; AI-2 QS modul: inactive

What do the screens show for `NC1=NC(=Nc2ccc(S(N)(=O)=O)cc2)c2ccccc21`?
Cl transport mod: inactive; KCNQ1 block: inactive; hERG rescue: inactive; Mot1-301 SUMO: 419; KCNQ1 act: inactive; AI-2 QS modul: inactive; Mot1 SUMO dose: inactive

What do the screens show for `COc1ccc(C(=O)Nc2cccc(C(=O)NCc3ccccc3)c2)cc1`?
Cl transport mod: inactive; KCNQ1 block: inactive; hERG rescue: inactive; Mot1-301 SUMO: inactive; KCNQ1 act: inactive; AI-2 QS modul: inactive

Results for COc1ccc(-c2cc(C#N)nc(N3CCN(c4ccccc4)CC3)n2)cc1 ?
KCNQ1 block: inactive; hERG rescue: inactive; Mot1-301 SUMO: 425; KCNQ1 act: inactive; AI-2 QS modul: inactive; Mot1 SUMO dose: inactive

Results for CCC(c1nnnn1C1CCCC1)N1CCN(c2cccc(OC)c2)CC1 (stereo not given) ?
Cl transport mod: inactive; KCNQ1 block: inactive; hERG rescue: inactive; Mot1-301 SUMO: 747; KCNQ1 act: inactive; AI-2 QS modul: inactive; Mot1 SUMO dose: inactive

Results for O=c1ccc(-c2ccc(S(=O)(=O)Nc3ccc(F)cc3)s2)n[nH]1 ?
KCNQ1 block: inactive; hERG rescue: inactive; Mot1-301 SUMO: inactive; KCNQ1 act: inactive; AI-2 QS modul: inactive

What do the screens show for `COCCn1c(-c2ccc(Cl)cc2)cnc1SCC(=O)NCCc1ccc(OC)c(OC)c1`?
Cl transport mod: inactive; KCNQ1 block: inactive; hERG rescue: inactive; Mot1-301 SUMO: 473; KCNQ1 act: inactive; AI-2 QS modul: inactive; Mot1 SUMO dose: inactive

What do the screens show for `CN1CCCN(C(=O)c2c(F)cccc2Cl)CC1`?
KCNQ1 block: inactive; hERG rescue: inactive; Mot1-301 SUMO: inactive; KCNQ1 act: inactive; AI-2 QS modul: inactive

Results for Cc1ccn2cc(-c3cnoc3C)nc2c1 ?
KCNQ1 block: inactive; hERG rescue: inactive; Mot1-301 SUMO: 692; KCNQ1 act: inactive; AI-2 QS modul: inactive; Mot1 SUMO dose: inactive

Results for CCCSc1nc(=O)n2cccc(C)c2n1 ?
KCNQ1 block: inactive; hERG rescue: inactive; Mot1-301 SUMO: 626; KCNQ1 act: inactive; AI-2 QS modul: inactive; Mot1 SUMO dose: inactive

Results for CNc1oc(-c2ccco2)nc1C#N ?
KCNQ1 block: inactive; hERG rescue: inactive; Mot1-301 SUMO: inactive; KCNQ1 act: inactive; AI-2 QS modul: inactive

How did Cn1ccsc1=NC(=O)c1cccc(C#N)c1 do in these assays?
KCNQ1 block: inactive; hERG rescue: inactive; Mot1-301 SUMO: inactive; KCNQ1 act: inactive; AI-2 QS modul: inactive

What do the screens show for `Cc1ccc2c(c1)c(N=O)c(O)n2Cc1ccc(Cl)cc1`?
Cl transport mod: inactive; KCNQ1 block: inactive; hERG rescue: inactive; Mot1-301 SUMO: inactive; KCNQ1 act: inactive; AI-2 QS modul: inactive

How did CCOc1ccc(NC(=O)Nc2cc(C(C)C)ccc2C)cc1 do in these assays?
Cl transport mod: inactive; KCNQ1 block: inactive; hERG rescue: inactive; KCNQ1 act: inactive; AI-2 QS modul: inactive

How did CN(C)S(=O)(=O)c1ccc(C(=O)OCC(=O)NC(=O)NC2CCCC2)cc1 do in these assays?
Mot1-301 SUMO: inactive

What do the screens show for `COc1cccc(NC(=O)CSc2nnc(Cn3cnc([N+](=O)[O-])n3)n2C)c1`?
Cl transport mod: inactive; KCNQ1 block: inactive; hERG rescue: inactive; Mot1-301 SUMO: inactive; KCNQ1 act: inactive; AI-2 QS modul: inactive

How did O=C(CCc1ccccc1)Nc1cc(C(=O)O)cc(C(=O)O)c1 do in these assays?
Cl transport mod: inactive; KCNQ1 block: inactive; hERG rescue: inactive; Mot1-301 SUMO: inactive; KCNQ1 act: inactive; AI-2 QS modul: inactive

What do the screens show for `CC1(C)Cc2ccccc2C(N/N=C/c2ccc(Cl)cc2)=N1`?
Cl transport mod: inactive; KCNQ1 block: inactive; hERG rescue: inactive; Mot1-301 SUMO: inactive; KCNQ1 act: inactive; AI-2 QS modul: inactive

How did O=C(NCc1nc(-c2ccccc2)no1)c1cccs1 do in these assays?
Cl transport mod: inactive; KCNQ1 block: inactive; hERG rescue: inactive; Mot1-301 SUMO: 499; KCNQ1 act: inactive; AI-2 QS modul: -79; Mot1 SUMO dose: inactive

Results for CC1CCCC(C)N1CCCNC(=O)c1csc2c1CCCCC2 (stereo not given) ?
KCNQ1 block: inactive; hERG rescue: inactive; Mot1-301 SUMO: 459; KCNQ1 act: inactive; AI-2 QS modul: inactive; Mot1 SUMO dose: inactive
